In PMC8906099 (Current Research in Parasitology & Vector-borne Diseases, 2021):
In brackets after ≈: the same amount, converted by molar mass. Like-named read-outs stand apart in the source and are kept apart here.

Legend:
[1] = system: trypomastigotes of T. cruzi (Sylvio X10/4 strain); experiment: Trypanocidal activity against trypomastigotes; type: cell-based; settings: Trypanosoma cruzi, 72 h, read-out: IC50 ± SD, trypomastigotes
Outline: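 Sylvio X10/4 trypomastigotes were taken from amastigote culture supernatant and seeded at 1 × 10^6 per well. Test compound was added at 0.19–100 μM (0.1% DMSO), with benznidazole (0.019–10 μM) and DMSO controls. Incubation was 72 h at 37 °C, 5% CO2. Viability was read with resazurin (40 μM in PBS), fluorescence 530/630 nm. IC50 came from sigmoid dose–response fits.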

[2] = system: amastigotes of T. cruzi Brazil strain; experiment: Trypanocidal activity against intracellular amastigotes in C2C12 cells; type: cell-based; settings: Trypanosoma cruzi, C2C12, 72 h, read-out: IC50 ± SD, amastigotes
Outline: (§1)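 Trypomastigotes from C2C12 co-culture (DMEM, 10% FBS, 25 mM HEPES, pH 7.2) were seeded with C2C12 cells at a 1:15 infection rate. Test compound (0.19–100 μM, 2-fold, 0.1% DMSO) was added at the start. After 72 h at 37 °C, 5% CO2, cells were stained with DAPI 2 h and imaged confocally. Amastigote and host nuclei were told apart by size. IC50 came from sigmoid fits of the infection ratio normalised to controls. Mean ± SD, three experiments in triplicate.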

[3] = system: amastigotes of T. cruzi CA-I/72 strain; experiment: as above; type: cell-based; settings: Trypanosoma cruzi, C2C12, 72 h, read-out: IC50 ± SD, amastigotes
Outline: as §1

[4] = system: amastigotes of T. cruzi Sylvio X10/4 strain; experiment: as above; type: cell-based; settings: Trypanosoma cruzi, C2C12, 72 h, read-out: IC50 ± SD, amastigotes
Outline: as §1

[5] = system: amastigotes of T. cruzi Sylvio X10/7 strain; experiment: as above; type: cell-based, Trypanosoma cruzi; settings: Trypanosoma cruzi, C2C12, 72 h, read-out: IC50 ± SD, amastigotes, Sylvio X10/7 strain, 72 h incubation
Outline: as §1

[6] = system: intracellular amastigotes of T. cruzi CA-I/72 strain; experiment: Time-course study against intracellular amastigotes; type: cell-based; settings: Trypanosoma cruzi, read-out: IC50 ± SD
Outline: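 CA-I/72 trypomastigotes were incubated with C2C12 cells for 48 h to form intracellular amastigotes. Test compound was then added (0.19–100 μM, 2-fold, 0.1% DMSO), with benznidazole and DMSO controls. Incubation ran 8, 12, 24 or 48 h at 37 °C, 5% CO2. Growth inhibition was read by DAPI high-content imaging. IC50 came from sigmoid fits of the normalised infection ratio. Time trend was tested by linear regression and ANOVA.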

[7] = Time-course cytotoxicity in infected C2C12 cells; type: cell-based, murine; settings: mouse
Outline: (§2)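 This uses the CA-I/72 time-course infection format: a 48 h pre-infection of C2C12 cells, then test compound at 0.19–100 μM for 8, 12, 24 or 48 h, with DAPI imaging. Host viability was the total host cell count divided by the mean count of 0.1% DMSO controls. CC50 came from sigmoid fits. SI = CC50/IC50 against amastigotes at the matching time.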

[8] = system: C2C12 cells infected with intracellular amastigotes of T. cruzi (CA-I/72 strain); experiment: Time-course cytotoxicity in infected C2C12 cells; type: cell-based, murine; settings: infected C2C12 vs amastigotes CA-I/72, time-course
Outline: as §2

[9] = Cytotoxicity in infected C2C12 cells after 72 h; type: cell-based, murine; settings: mouse
Outline: (§3)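 C2C12 cells were infected with trypomastigotes (1:15) together with test compound (0.19–100 μM, 0.1% DMSO) for 72 h at 37 °C, 5% CO2. Host nuclei were counted by DAPI high-content imaging. Viability was the cell count relative to the DMSO-control mean. CC50 came from sigmoid fits. SI = CC50/IC50 against intracellular amastigotes of the same strain at 72 h.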

infected C2C12 cells = experiment: Cytotoxicity in infected C2C12 cells after 72 h; type: cell-based, murine; settings: 72 h
Outline: as §3

[10] = Cytotoxicity in non-infected cells; type: cell-based, murine; settings: mouse, non-infected C2C12 cells
Outline: (§4)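 Non-infected C2C12 cells (5 × 10^4 per well) were plated for 24 h. Test compound (0.19–100 μM, 2-fold, 0.1% DMSO) was then added for 72 h at 37 °C. Controls were untreated, DMSO 0.4% and Triton 15%. After a PBS wash, MTT (2 mg/ml) was added for 4 h, and absorbance was read at 450 nm (reference 620 nm). CC50 came from sigmoid fits. SI = CC50/IC50 against CA-I/72 amastigotes at 72 h.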

non-infected C2C12 cells = experiment: Cytotoxicity in non-infected cells; type: cell-based, murine; settings: non-infected C2C12 CC50 / IC50 amastigotes CA-I/72 strain, 72 h
Outline: as §4

[11] = Cytotoxicity in non-infected cells; type: cell-based, monkey; settings: monkey, non-infected LLC-MK2 cells
Outline: (§5)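 LLC-MK2 monkey kidney cells, grown in RPMI with 10% FBS at 37 °C and 5% CO2, were plated and after 24 h exposed to test compound (0.19–100 μM, 2-fold dilutions, 0.1% DMSO) for 72 h at 37 °C. Controls were untreated cells, 0.4% DMSO and 15% Triton. After a PBS wash, MTT (2 mg/ml) was added for 4 h, and absorbance read at 450/620 nm. SI is CC50 divided by the 72 h CA-I/72 intracellular amastigote IC50.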

[12] = system: non-infected LLC-MK2 cells; experiment: Cytotoxicity in non-infected cells; type: cell-based, monkey; settings: non-infected LLC-MK2 CC50 / IC50 amastigotes CA-I/72 strain, 72 h
Outline: as §5

female BALB/c mice = experiment: Acute oral toxicity test in mice; type: in vivo; settings: for DA/TA (dead animals/total animals) / Mortality / Signs of toxicity: 14 days
Outline: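 Six-week-old female BALB/c mice (25–30 g), five per group. Single oral dose of 300 or 1,000 mg/kg test compound in Tween 80/ethanol/water (7:3:90), with a vehicle group. Clinical signs (ataxia, tremor, salivation, ptosis, seizures and others) watched continuously for 1 h, periodically over 24 h, then daily to day 14. Mortality recorded.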

P. falciparum = settings: ref Aher et al., 2011, cited from earlier work
[13] = system: several Streptococcus species; settings: ref Vieira et al., 2018; cited from earlier work
Trichomonas vaginalis = settings: ref Carapina da Silva et al., 2019, cited from earlier work
[14] = C2C12 cells infected with T. cruzi Brazil strain
[15] = C2C12 cells infected with T. cruzi CA-I/72 strain
[16] = C2C12 cells infected with T. cruzi Sylvio X10/4 strain
[17] = C2C12 cells infected with T. cruzi Sylvio X10/7 strain
[18] = infected C2C12, Sylvio X10/4 strain
[19] = infected C2C12, Sylvio X10/7 strain

| Structure (SMILES) | IC50 [1] | IC50 [2] | IC50 [3] | IC50 [4] | IC50 [5] | IC50 ([6]; 8 h) | IC50 ([6]; 12 h) | IC50 ([6]; 24 h) | IC50 ([6]; 48 h) | CC50 at 8 h [7] | CC50 at 12 h [7] | CC50 at 24 h [7] | CC50 at 48 h [7] | SI (CC50/IC50) ([8]; 12 h) | SI (CC50/IC50) ([8]; 24 h) | SI (CC50/IC50) ([8]; 48 h) | CC50 at 72 h [9, 14] | CC50 at 72 h [9, 15] | CC50 at 72 h [9, 16] | CC50 at 72 h [9, 17] | other results |
| --- | --- | --- | --- | --- | --- | --- | --- | --- | --- | --- | --- | --- | --- | --- | --- | --- | --- | --- | --- | --- | --- |
| COc1ccc(/C=C/C(=O)/C=C/c2ccc(OC)c(OC)c2)cc1OC [DBA 3, (1E,4E)-1,5-bis-(3,4-dimethoxyphenyl)penta-1,4-dien-3-one] | 11.5 ± 1.36 µM | 3.91 ± 0.25 µM | 1.51 ± 0.42 µM | 9.63 ± 1.58 µM | 4.87 ± 0.05 µM | > 100 µM | 63.3 ± 3.87 µM | 62.1 ± 1.52 µM | 3.72 ± 0.56 µM | 29.8 ± 1.32 µM | 2.79 ± 0.3 µM | 0.21 ± 0.13 µM | 0.22 ± 0.17 µM | 0.04 | 0.003 | 0.05 | 1.73 ± 0.05 µM | 1.62 ± 0.22 µM | 1.25 ± 0.02 µM | 1.15 ± 0.29 µM | SI (CC50/IC50) (infected C2C12 cells; infected C2C12, Brazil strain): 0.43; SI (CC50/IC50) (infected C2C12 cells; infected C2C12, CA-I/72 strain): 1.07; SI (CC50/IC50) (infected C2C12 cells; [18]): 0.13; SI (CC50/IC50) (infected C2C12 cells; [19]): 0.23; CC50 at 72 h [10]: 20.8 ± 0.67 µM; SI (CC50/IC50) (non-infected C2C12 cells): > 10; SI (CC50/IC50) (non-infected C2C12 cells; listed as 3): 13.78; CC50 at 72 h [11]: 11.5 ± 0.34 µM; SI (CC50/IC50) [12]: 7.62; Acute toxicity (general signs of toxicity or mortality) (female BALB/c mice; oral doses 300 and 1,000 mg/kg, 14-day period): no toxic effects; DA/TA (dead animals/total animals) (female BALB/c mice; single oral dose 300 mg/kg): 0/5; Mortality (female BALB/c mice; single oral dose 300 mg/kg): 0%; Signs of toxicity (female BALB/c mice; single oral dose 300 mg/kg): None; DA/TA (dead animals/total animals) (female BALB/c mice; single oral dose 1,000 mg/kg): 0/5; Mortality (female BALB/c mice; single oral dose 1,000 mg/kg): 0%; Signs of toxicity (female BALB/c mice; single oral dose 1,000 mg/kg): None; IC50 (P. falciparum; chloroquine-resistant strain): 1.69 µM; IC50 (P. falciparum; chloroquine-sensitive strain): 1.97 µM |
| O=C(/C=C/c1ccccc1)/C=C/c1ccccc1 [DBA 1, (1E,4E)-1,5-diphenylpenta-1,4-dien-3-one] | 41.2 ± 2.25 µM | 21.1 ± 2.51 µM | 4.67 ± 1.96 µM | 34 ± 2.92 µM | 11.7 ± 0.81 µM | > 100 µM | 76.8 ± 1.39 µM | 37.5 ± 1.01 µM | 14.6 ± 1.1 µM | 12.2 ± 1.15 µM | 2 ± 0.42 µM | 0.28 ± 0.04 µM | 0.03 ± 0.02 µM | 0.02 | 0.007 | 0.002 | 7.32 ± 0.41 µM | 5.74 ± 1.95 µM | 3.8 ± 0.24 µM | 3.29 ± 1 µM | SI (CC50/IC50) (infected C2C12 cells; infected C2C12, Brazil strain): 0.35; SI (CC50/IC50) (infected C2C12 cells; infected C2C12, CA-I/72 strain): 1.22; SI (CC50/IC50) (infected C2C12 cells; [18]): 0.11; SI (CC50/IC50) (infected C2C12 cells; [19]): 0.28; CC50 at 72 h [10]: 40.1 ± 1.25 µM; SI (CC50/IC50) (non-infected C2C12 cells): 8.59; CC50 at 72 h [11]: 16.6 ± 0.61 µM; SI (CC50/IC50) [12]: 3.54; MIC [13]: 100 µg/mL (≈ 427 µM); reduction in the parasitic viability (Trichomonas vaginalis; after 24 h incubation): 98.8%; IC50 (Trichomonas vaginalis): 50 µM |
